# Results published in publication PMC7688577 (FASEB journal : official publication of the Federation of …, 2020).
# Experiments:
# [1] = target: P23H rhodopsin fused with Renilla luciferase (Mus musculus, UniProt P15409, P23H); experiment: Rluc reporter assay in Hek293; type: cell-based; details: for Rluc assay Hek293 (RHO^P23H-Rluc) Efficacy: DMSO = 0%, 1 mM Evans Blue = -100%; for EC50: read-out: Rluc assay Hek293 (RHO^P23H-Rluc) EC50, 24 h treatment, dose response
# [2] = test system: WT rhodopsin fused with Renilla luciferase; experiment: Rluc reporter counter assay in Hek293; type: cell-based, mouse; details: DMSO = 0%, 1 mM Evans Blue = -100%; NA = no dose response effect
# Method in brief: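 HEK293 cells stably expressing WT rhodopsin–Rluc, run as the HTS reporter assay: cells spun 300 × g 30 s, cultured overnight at 37 °C, 5% CO2; test compound in DMSO pin-transferred. ViviREN (50 μM solution in PBS) added, 1 h dim light, room temperature; luminescence read. Score = (RLU_compound − RLU_DMSO)/(RLU_DMSO − RLU_Evans Blue) ×100; 10 μM triplicates and dose-response.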
# [3] = target: T1, P23H rhodopsin (Mus musculus, UniProt P15409, P23H); experiment: Image-based; type: cell-based; details: for Image-based assay NIH3T3 (RHO^P23H/GFP) Efficacy: DMSO = 0%, secondary antibody only = -100%; for EC50: read-out: Image-based assay NIH3T3 (RHO^P23H/GFP) EC50, 24 h treatment, 8-10 doses
# [4] = target: T1, P23H rhodopsin; experiment: Rhodopsin dot blot of NIH3T3; type: cell-based; details: NIH3T3(RHO^P23H/GFP) cells, 10 μM, 24 h, vs DMSO control
# Method in brief: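 NIH3T3(RHO^P23H/GFP) cells were seeded at 2.5 × 10⁴/well in 96-well plates, attached 4 h, then given medium with 2× test compound to reach 10 μM final for 24 h. Cells were PBS-washed and lysed in RIPA with protease inhibitors plus 6 s sonication. Of each well's lysate, 90% was dotted on nitrocellulose, air-dried and probed with 0.1 μg/mL HRP-1D4. Densitometry was normalized to DMSO.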
# [5] = test system: RHO transcripts; experiment: qPCR of RHO transcripts in NIH3T3; type: cell-based, mouse; details: 10 μM; for Rho mRNA level (qPCR): NIH3T3(RHO^P23H/GFP) cells, vs DMSO control; for Rho mRNA level (qPCR) / WT and P23H rhodopsin transcripts in comparison to DMSO control: 24 h
# Method in brief: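 NIH3T3 cells stably expressing WT or P23H rhodopsin (GFP lines) were seeded in 24-well plates at 2.5×10⁵ cells/well and cultured overnight at 37 °C, 5% CO₂. They were then exposed to test compound in culture medium for 24 h. RNA was precipitated by centrifugation at 12,000×g for 10 min at 4 °C, washed with 75% ethanol, air-dried and dissolved in nuclease-free water before qPCR.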
# [6] = target: T1, P23H rhodopsin; experiment: Non-radioactive pulse-chase assay in NIH3T3; type: cell-based; details: 10 μM; for Rate of Rho^P23H degradation (Pulse-chase): NIH3T3(RHO^P23H/GFP) cells, 24 h chase, vs DMSO control
# Method in brief: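 Non-radioactive pulse-chase. Cells (3 × 10⁵/well, 24-well) were grown overnight, starved in Met-free DMEM for 1 h, then pulsed with 50 μM L-AHA for 4 h (50 μM Met as negative control). Chase was 24 h in DMEM with 2 mM Met ± 10 μM test compound. Lysates (200 μg) were clicked with 5 μM BTN-sDIBO for 1 h at 37 °C, immunoprecipitated with 1D4, eluted at pH 2.8, dot-blotted and probed with HRP-streptavidin. Values normalized to DMSO on the same membrane; N=3, unpaired two-tailed t-test.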
# [7] = test system: rhodopsin mutants (T4R, P23H, P53R, C110Y, D190N, P267L); type: cell-based, mouse; details: U2OS cells; T4R, P23H, P53R, C110Y, D190N, P267L mutants
# Method in brief: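 U2OS stable lines expressed WT or mutant mouse rhodopsin fused to Venus. Cells were transfected with pcDNA3.1 Zeo constructs, kept 48 h in DMEM/10% FBS, then selected with 400 μg/mL Zeocin. Stable cells were treated with test compound at 10 μM and immunostained for rhodopsin.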
# [8] = both NIH3T3(RHO^P23H/GFP) and NIH3T3(RHO^WT/GFP) cells
Compound,Rluc assay Hek293 (RHO^P23H-Rluc) Efficacy [1],EC50 [1],Image-based assay NIH3T3 (RHO^P23H/GFP) Efficacy [3],EC50 [3],Rho protein level (Dot blot) [4],BTN-AHA labeled P23H rhodopsin at 24 h of chase in comparison to DMSO control [6],Rate of Rho^P23H degradation (Pulse-chase) [6],Rluc assay Hek293 (RHO^WT-Rluc) Efficacy [2],Rho mRNA level (qPCR) [5],"WT and P23H rhodopsin transcripts in comparison to DMSO control [5, 8]",Immunofluorescence intensities of rhodopsin mutants [7],"Increase of rhodopsin transcripts compared to DMSO control [5, 8]"
NCC(=O)COP(=O)(O)O [CL-005],−78.2%,6600 nM,−72.7%,1300 nM,Down,significantly reduced,,−57.9%,,,reduced,up to 2 fold
O=[N+]([O-])c1ccc(Cl)c([N+](=O)[O-])c1 [CL-006],−66.2%,1700 nM,−76.4%,2200 nM,Down,,No Change,−42.9%,Down,reduced non-selectively,,
CCn1cnc2c(N)ncnc21 [CL-007],−72.5%,13000 nM,−72.7%,2900 nM,Down,significantly reduced,,−51.7%,Down,reduced non-selectively,reduced,

# Continued, in another order:
Rluc assay Hek293 (RHO^P23H-Rluc) Efficacy [1],EC50 [1],Image-based assay NIH3T3 (RHO^P23H/GFP) Efficacy [3],EC50 [3],Rho protein level (Dot blot) [4],BTN-AHA labeled P23H rhodopsin at 24 h of chase in comparison to DMSO control [6],Rate of Rho^P23H degradation (Pulse-chase) [6],Compound,Rluc assay Hek293 (RHO^WT-Rluc) Efficacy [2],Rho mRNA level (qPCR) [5],"WT and P23H rhodopsin transcripts in comparison to DMSO control [5, 8]",Immunofluorescence intensities of rhodopsin mutants [7],"Increase of rhodopsin transcripts compared to DMSO control [5, 8]"
−69.4%,1100 nM,−83.6%,2100 nM,Down,significantly reduced,,CC(=O)OC(CC(=O)[O-])C[N+](C)(C)C (stereo not drawn) [CL-001],−44.3%,Down,reduced non-selectively,reduced,
−86.1%,2000 nM,−61.0%,1600 nM,Down,significantly reduced,,CC(=O)OC(CC(=O)O)C[N+](C)(C)C (stereo not drawn) [CL-002],−62.0%,Down,reduced non-selectively,reduced,
−65.3%,890 nM,−46.1%,600 nM,Down,,No Change,O=C(O)C1=CC=CC(O)C1O (stereo not drawn) [CL-003],−37.7%,Down,reduced non-selectively,,
−68.6%,1600 nM,−70.7%,470 nM,Down,,No Change,CC(O)CN (stereo not drawn) [CL-004],−45.5%,Down,reduced non-selectively,,
−89.5%,930 nM,−70.1%,1600 nM,Down,,No Change,CCC(C)(O)C(O)C(=O)O (stereo not drawn) [CL-008],−52.7%,Down,reduced non-selectively,,
